# The source made the active and inactive calls. No cut-off for these calls is given here. Where a SMILES comes first, the peptide text is derived from it.
# Legend:
# [1] = tested on: U-87 MG; assay: Cytotoxicity against human U87 cells assessed as reduction in cell viability at 400 uM measured after 48 hrs in absence of human neutrophil elastase by PrestoBlue reagent based assay; type: functional; details: U-87MG ATCC
# Procedure, shortened: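 U87 glioblastoma cells grown 48 h in DMEM/10% FBS, then switched to serum-free DMEM; prodrug (400 μM) added without elastase, serum restored to 10% after 1 h, cells kept 48 h at 37 °C. Viability by resazurin (PrestoBlue) reduction, 30 min at 37 °C, fluorescence ex 560/em 590 nm.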
# [2] = tested on: U-87 MG; assay: Cytotoxicity against human U87 cells assessed as reduction in cell viability measured after 24 to 72 hrs in presence of human neutrophil elastase by PrestoBlue reagent based assay; type: functional, U-87MG ATCC; details: dose 100-400 µM, time 24-72 hrs; for CC50: read-out: LC50 (the source's name); for Activity: U-87MG ATCC, DDE = dose-dependent effect
# Procedure, shortened: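 U87 cells cultured 48 h, medium changed to serum-free DMEM; prodrug (0–400 μM) plus human neutrophil elastase 0.68 μM added, 1 h incubation, then 10% serum added to stop enzyme and cells held 24, 48 or 72 h. Viability via resazurin (PrestoBlue), 30 min at 37 °C, fluorescence ex 560/em 590 nm.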
# [3] = Prodrug activation assessed as human neutrophil elastase mediated TEMPO release by EPR spectometric analysis
# Procedure, shortened: (§1)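 Human neutrophil elastase (20 nM final) with prodrug (300 μM final) in 50 mM HEPES, 150 mM NaCl, 5 mM CaCl2, 0.05% IGEPAL, pH 7.4, in capillaries at 37 °C; released stable nitroxide (TEMPO or DBNO) quantified by EPR against internal spectrometer calibration.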
# [4] = Prodrug activation assessed as human neutrophil elastase mediated DBNO release by EPR spectometric analysis; procedure, shortened: as §1
# [5] = tested on: U-87 MG; assay: Induction of apoptosis in human U87 cells assessed as activation of caspase3/7 at 75 to 250 uM measured after 48 hrs in presence of human neutrophil elastase by luminescence based multimode microplate reader assay; type: functional, cell-based; details: U-87MG ATCC, dose 75-250 µM
# Procedure, shortened: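 U87 cells in serum-free DMEM given alkoxyamine (75, 150, 250 μM) plus HNE 0.68 μM for 1 h, then 10% serum added; sampled at 1, 3, 7, 24, 48 h. Caspase 3/7 read by lytic luminogenic substrate reagent, 15 min at room temperature, luminescence. Controls: HNE alone, cells alone, doxorubicin 2 μM.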
# [6] = tested on: U-87 MG; assay: Induction of apoptosis in human U87 cells assessed as phosphatidylserine translocation at 75 to 250 uM measured after 48 hrs in presence of human neutrophil elastase; type: functional, cell-based; details: U-87MG ATCC, dose 75-250 µM
# Procedure, shortened: (§2)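 Serum-free U87 exposure to alkoxyamine 75, 150 or 250 μM with HNE 0.68 μM for 1 h, then 10% serum; followed 1–48 h. Live-cell RealTime-Glo reagent added, 60 min at 37 °C: annexin V phosphatidylserine binding by luminescence, membrane loss by cell-impermeant DNA dye fluorescence (ex 485/em 530 nm). Controls: HNE alone, untreated cells, doxorubicin 2 μM.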
# [7] = tested on: U-87 MG; assay: Induction of apoptosis in human U87 cells assessed as reduction in cell membrane integrity at 75 to 250 uM measured after 48 hrs in presence of human neutrophil elastase; type: functional, cell-based; details: U-87MG ATCC, dose 75-250 µM; procedure, shortened: as §2
# [8] = tested on: U-87 MG; assay: Cytotoxicity against human U87 cells assessed as cell viability at 100 to 400 uM measured after 24 to 72 hrs in absence of human neutrophil elastase by PrestoBlue reagent based assay; type: functional, U-87MG ATCC; details: dose 100-400 µM, time 24-72 hrs
# Procedure, shortened: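 U87 glioblastoma (DMEM, 10% FBS, 37 °C, 5% CO2) seeded 48 h, medium swapped to serum-free DMEM; prodrug 0–400 μM added without elastase, 1 h, then 10% serum restored; incubation 24, 48 or 72 h. Viability by resazurin-to-resorufin conversion (PrestoBlue, 1/10 volume, 30 min 37 °C), fluorescence ex 560/em 590 nm.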
# [9] = Prodrug activation assessed as urokinase mediated TEMPO release
Structure (SMILES),Activity [1],CC50 [2] [µM],Drug metabolism [3],Activity [2],Drug metabolism [4],Activity [5],Activity [6],Activity [7],Activity [8] [%],Drug metabolism [9]
CC(ON1C(C)(C)CCCC1(C)C)c1ccc(OC(=O)[C@@H](NC(=O)[C@@H]2CCCN2C(=O)[C@H](C)NC(=O)[C@H](C)NC(=O)CCC(=O)O)C(C)C)cc1 (some centres not stated) (HELM PEPTIDE1{[O=C(O)CCC(=O)[*:2]].A.A.P.V.[CC(ON1C(C)(C)CCCC1(C)C)c1ccc(O[*:1])cc1]}$$$$V2.0),Active,150,Metabolite_Detected,–,–,–,–,–,–,–
CC(ON(C(C)(C)C)C(C)(C)C)c1ccc(NC(=O)[C@@H](NC(=O)[C@@H]2CCCN2C(=O)[C@H](C)NC(=O)[C@H](C)NC(=O)CCC(=O)O)C(C)C)cc1 (some centres not stated) (HELM PEPTIDE1{[O=C(O)CCC(=O)[*:2]].A.A.P.V.[CC(ON(C(C)(C)C)C(C)(C)C)c1ccc(N[*:1])cc1]}$$$$V2.0),–,150,–,Dde,Metabolite_Detected,–,–,–,–,–
CC(ON(C(C)(C)C)C(C)(C)C)c1ccc(OC(=O)[C@@H](NC(=O)[C@@H]2CCCN2C(=O)[C@H](C)NC(=O)[C@H](C)NC(=O)CCC(=O)O)C(C)C)cc1 (some centres not stated) (HELM PEPTIDE1{[O=C(O)CCC(=O)[*:2]].A.A.P.V.[CC(ON(C(C)(C)C)C(C)(C)C)c1ccc(O[*:1])cc1]}$$$$V2.0),–,150,–,Dde,Metabolite_Detected,–,–,–,–,–
CC(ON1C(C)(C)CCCC1(C)C)c1ccc(NC(=O)[C@@H](NC(=O)[C@@H]2CCCN2C(=O)[C@H](C)NC(=O)[C@H](C)NC(=O)CCC(=O)O)C(C)C)cc1 (some centres not stated) (HELM PEPTIDE1{[O=C(O)CCC(=O)[*:2]].A.A.P.V.[CC(ON1C(C)(C)CCCC1(C)C)c1ccc(N[*:1])cc1]}$$$$V2.0),–,150,Metabolite_Detected,Dde,–,Active,Active,Active,100,Metabolite_Notdetected
